Test [1] addresses Low-density lipoprotein receptor (Homo sapiens) (UniProt P01130). Kind of test: Capability of derepressing the transcription of human Low density lipoprotein receptor promoter in the presence of 25-hydroxycholesterol in CHO cells by luciferase assay; NA= Not active within the test range 0-20 ug/mL. Format: cell-based. Summed up: (§1)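 Stably transfected CHO clone S27/B30 (LDL receptor promoter fused to firefly luciferase), grown to confluence (2-3 days, 37 °C, 5% CO2). Then 24 h in serum-free assay medium (DMEM/Ham's F-12 3:1, 0.5% bovine albumin) with 25-hydroxycholesterol 0.5 μg/mL plus compound at 0.30-20 μg/mL from ethanol stock, triplicate wells. Lysate luciferase peak light per μg protein (Coomassie). EC30 = concentration giving 30% rise over control. MA = % specific induction at 20 μg/mL.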

The next test concerns CHO. Briefly: Capability of derepressing the transcription of SV40 promoter in CHO cells by luciferase assay; NA= Not active within the test range 0-20 ug/mL. Format: functional, cell-based. The note with it: Cricetulus griseus. The method, boiled down: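 Counter-screen in CHO clone SV40/LN9, with luciferase driven by the SV40 promoter. Confluent monolayers were given compound at 0.30-20 μg/mL for 24 h in serum-free albumin assay medium, triplicate wells. Lysates were read for luciferase peak luminescence, normalized to lysate protein.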

Test [2] deals with Low-density lipoprotein receptor (Homo sapiens) (UniProt P01130). Briefly: Capability of derepressing the transcription of Low density lipoprotein receptor promoter in the presence of 25-hydroxycholesterol in CHO cells measured as maximum activity at 20 ug/mL. Format: cell-based. Summed up:
as §1

Test [3] has the same target. Briefly: Capability of derepressing the transcription of human Low density lipoprotein receptor promoter in the presence of 25-hydroxycholesterol in CHO cells by luciferase assay. Type of test: cell-based. The method, boiled down: as §1

SMILES strings stand for the structures. Calls of active or inactive are those of the source. The calls are words filed in the database; no cut-off is given here.

A word on the EC30: it is the concentration at which the effect reaches the 30% level.

Chain of Low-density lipoprotein receptor (Homo sapiens) (P01130 whole entry, the tested form may be a part): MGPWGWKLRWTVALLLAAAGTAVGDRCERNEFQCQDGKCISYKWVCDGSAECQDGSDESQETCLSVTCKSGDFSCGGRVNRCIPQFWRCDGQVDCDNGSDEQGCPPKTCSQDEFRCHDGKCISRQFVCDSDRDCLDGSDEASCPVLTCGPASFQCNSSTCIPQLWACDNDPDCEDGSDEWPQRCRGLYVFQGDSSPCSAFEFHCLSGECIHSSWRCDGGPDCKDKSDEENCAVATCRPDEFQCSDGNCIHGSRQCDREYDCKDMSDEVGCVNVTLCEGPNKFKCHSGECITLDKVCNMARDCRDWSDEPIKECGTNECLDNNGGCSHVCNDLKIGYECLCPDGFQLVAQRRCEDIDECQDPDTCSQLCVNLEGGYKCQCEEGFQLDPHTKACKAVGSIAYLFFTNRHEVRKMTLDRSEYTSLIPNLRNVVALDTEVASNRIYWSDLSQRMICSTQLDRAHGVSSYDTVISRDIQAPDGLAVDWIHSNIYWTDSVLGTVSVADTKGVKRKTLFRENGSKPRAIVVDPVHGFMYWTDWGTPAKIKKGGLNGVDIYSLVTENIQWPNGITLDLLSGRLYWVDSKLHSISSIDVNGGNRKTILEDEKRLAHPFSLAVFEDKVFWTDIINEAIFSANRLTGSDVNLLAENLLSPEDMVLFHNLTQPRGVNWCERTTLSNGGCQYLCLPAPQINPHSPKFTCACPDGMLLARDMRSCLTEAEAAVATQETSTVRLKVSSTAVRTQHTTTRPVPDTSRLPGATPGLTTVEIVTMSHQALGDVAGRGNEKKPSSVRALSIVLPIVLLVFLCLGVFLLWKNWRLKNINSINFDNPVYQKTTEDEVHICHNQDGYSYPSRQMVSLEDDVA

With `CC(C)CCC[C@@H](C)[C@H]1CC[C@H]2[C@@H]3CC[C@H]4CC(=O)CC[C@]4(C)[C@H]3CC[C@]12C`, the EC30 result in test [1] is “inactive”.

For the compound `Cc1cccc(C[C@H]2C3CC[C@H]4[C@@H]5CC[C@H]([C@H](C)CCCC(C)C)[C@@]5(C)CC[C@@H]4[C@@]3(C)CC[C@H]2O)c1` (stereo not given in full), the EC30 result in test [1] was “inactive”. Take `C=CC[C@@H]1C[C@H]2[C@@H]3CC[C@H]([C@H](C)CCCC(C)C)[C@@]3(C)CC[C@@H]2[C@@]2(C)CC[C@@H](O)CC12` (stereo not given in full): in test [1], the EC30 result is “inactive”.

Regarding `CC(C)CCC[C@@H](C)[C@H]1CC[C@H]2[C@@H]3CCC4[C@H](Cc5ccc(C=O)cc5)[C@H](O)CC[C@]4(C)[C@H]3CC[C@]12C` (stereo not given in full), in test [1], the EC30 result is “inactive”. The same measure, in the same setting: for `CC(C)CCC[C@@H](C)[C@H]1CC[C@H]2[C@@H]3CCC4[C@H](Cc5ccc(CO)cc5)[C@H](O)CC[C@]4(C)[C@H]3CC[C@]12C` (stereo not given in full) the value was “inactive”.

For the compound `CCCC[C@H]1C2CC[C@H]3[C@@H]4CC[C@H]([C@H](C)CCCC(C)C)[C@@]4(C)CC[C@@H]3[C@@]2(C)CC[C@H]1O` (stereo not given in full), the result in the test with CHO was inactive. Besides, the MA in test [2] is 88%. The EC30 in test [3] amounted to 20 µM.

As to `C=CC[C@H]1C[C@H]2[C@@H]3CC[C@H]([C@H](C)CCCC(C)C)[C@@]3(C)CC[C@@H]2[C@@]2(C)CC[C@@H](O)CC12` (stereo not given in full), the EC30 result in test [1] was “inactive”. Consider `CC(C)CCC[C@@H](C)[C@H]1CC[C@H]2[C@@H]3CCC4[C@H](Cc5cccc(F)c5)[C@H](O)CC[C@]4(C)[C@H]3CC[C@]12C` (stereo not given in full), for which, in test [1], the EC30 entry was “inactive”. Still for that read-out and setting: for `C=C(Cl)C[C@H]1C2CC[C@H]3[C@@H]4CC[C@H]([C@H](C)CCCC(C)C)[C@@]4(C)CC[C@@H]3[C@@]2(C)CC[C@@H]1O` (stereo not given in full) the value was “inactive”; for `CC(C)CCC[C@@H](C)[C@H]1CC[C@H]2[C@@H]3CCC4[C@H](Cc5ccc(C(=O)O)cc5)[C@H](O)CC[C@]4(C)[C@H]3CC[C@]12C` (stereo not given in full), “inactive”. Turning to `C/C=C(\C)C[C@H]1C2CC[C@H]3[C@@H]4CC[C@H]([C@H](C)CCCC(C)C)[C@@]4(C)CC[C@@H]3[C@@]2(C)CC[C@H]1O` (stereo not given in full), the outcome in the test on CHO was inactive. The MA in test [2] was found to be 72%. For the same compound, the EC30 in test [3] is 18 µM.

For `C=C(Br)C[C@H]1C2CC[C@H]3[C@@H]4CC[C@H]([C@H](C)CCCC(C)C)[C@@]4(C)CC[C@@H]3[C@@]2(C)CC[C@H]1O` (stereo not given in full), the result in the test with CHO was inactive. Further, the MA in test [2] was found to be 131%. Also, the concentration for an effect of 30% (EC30) in test [3] turned out to be 3.2 µM. As for `CC(C)CCC[C@@H](C)[C@H]1CC[C@H]2[C@@H]3CCC4[C@H](C/C=C/c5ccccc5)[C@H](O)CC[C@]4(C)[C@H]3CC[C@]12C` (stereo not given in full), the EC30 entry in test [1] is “inactive”.

Turning to `CC(C)=CC[C@H]1C2CC[C@H]3[C@@H]4CC[C@H]([C@H](C)CCCC(C)C)[C@@]4(C)CC[C@@H]3[C@@]2(C)CC[C@H]1O` (stereo not given in full), in test [1], the EC30 entry was “inactive”. On to `C=CC[C@@H]1[C@H]2CC[C@@H]3[C@H](CC[C@]4(C)[C@@H]([C@H](C)CCCC(C)C)CC[C@@H]34)[C@@]2(C)CC[C@@H]1O`, for which, in test [1], the EC30 entry is “inactive”. For the compound `C=C[C@H]1C2CC[C@H]3[C@@H]4CC[C@H]([C@H](C)CCCC(C)C)[C@@]4(C)CC[C@@H]3[C@@]2(C)CC[C@H]1O` (stereo not given in full), the EC30 entry in test [1] was “inactive”. With `C=CC[C@H]1C2CC[C@H]3[C@@H]4CC[C@H]([C@H](C)CCCC(C)(C)O)[C@@]4(C)CC[C@@H]3[C@@]2(C)CC[C@H]1O` (stereo not given in full), the MA in test [2] was 111%. The EC30 in test [3] was determined as 9.4 µM. As to `C/C=C\C[C@H]1C2CC[C@H]3[C@@H]4CC[C@H]([C@H](C)CCCC(C)C)[C@@]4(C)CC[C@@H]3[C@@]2(C)CC[C@H]1O` (stereo not given in full), the outcome with CHO was inactive. In test [2], the MA worked out at 72%. For the same compound, in test [3], the EC30 was 26 µM. In the case of `CC/C=C/C[C@H]1C2CC[C@H]3[C@@H]4CC[C@H]([C@H](C)CCCC(C)C)[C@@]4(C)CC[C@@H]3[C@@]2(C)CC[C@H]1O` (stereo not given in full), the EC30 result in test [1] is “inactive”. Regarding `CC(C)CCC[C@@H](C)[C@H]1CC[C@H]2[C@@H]3CCC4[C@H](Cc5ccc(C(F)(F)F)cc5)[C@H](O)CC[C@]4(C)[C@H]3CC[C@]12C` (stereo not given in full), in the test with CHO, the result was inactive. Further, the MA in test [2] came out at 58%. For the same compound, the concentration for an effect of 30% (EC30) in test [3] stood at 12 µM. For the compound `CC(C)CCC[C@@H](C)[C@H]1CC[C@H]2[C@@H]3CCC4[C@H](Cc5ccc(F)cc5F)[C@H](O)CC[C@]4(C)[C@H]3CC[C@]12C` (stereo not given in full), in test [1], the EC30 entry was “inactive”. As to `CC(C)CCC[C@@H](C)[C@H]1CC[C@H]2[C@@H]3CCC4[C@H](Cc5cccc(F)c5F)[C@H](O)CC[C@]4(C)[C@H]3CC[C@]12C` (stereo not given in full), the EC30 result in test [1] is “inactive”. For the compound `C#CC[C@H]1C2CC[C@H]3[C@@H]4CC[C@H]([C@H](C)CCCC(C)C)[C@@]4(C)CC[C@@H]3[C@@]2(C)CC[C@H]1O` (stereo not given in full), the EC30 result in test [1] is “inactive”. Still for that read-out and setting: for `COc1ccc(C[C@H]2C3CC[C@H]4[C@@H]5CC[C@H]([C@H](C)CCCC(C)C)[C@@]5(C)CC[C@@H]4[C@@]3(C)CC[C@H]2O)cc1` (stereo not given in full) the value was “inactive”; for `CC(C)CCC[C@@H](C)[C@H]1CC[C@H]2[C@@H]3CCC4[C@H](Cc5ccc(Cl)c(Cl)c5)[C@H](O)CC[C@]4(C)[C@H]3CC[C@]12C` (stereo not given in full), “inactive”; for `C=CC[C@@H]1C[C@@]2(C)C(CC[C@H]3[C@@H]4CC[C@H]([C@H](C)CCCC(C)C)[C@@]4(C)CC[C@@H]32)C[C@H]1O` (stereo not given in full), “inactive”.

Turning to `CC(C)CCC[C@@H](C)[C@H]1CC[C@H]2[C@@H]3CCC4[C@H](Cc5ccccc5F)[C@H](O)CC[C@]4(C)[C@H]3CC[C@]12C` (stereo not given in full), the EC30 result in test [1] was “inactive”. In the case of `C=CC[C@H]1[C@H](O)CC[C@@]2(C)[C@@H]1CC[C@@H]1[C@@H]2CC[C@]2(C)[C@@H]([C@H](C)CCCC(C)C)CC[C@@H]12`, the EC30 entry in test [1] was “inactive”. `C=C(C)C[C@H]1C2CC[C@H]3[C@@H]4CC[C@H]([C@H](C)CCCC(C)C)[C@@]4(C)CC[C@@H]3[C@@]2(C)CC[C@H]1O` (stereo not given in full): the result in the test with CHO was inactive. Besides, the MA in test [2] was found to be 124%. In addition, the EC30 in test [3] came to 2.8 µM. On to `C=CC[C@@H]1C[C@@]2(C)C(CC[C@H]3[C@@H]4CC[C@H]([C@H](C)CCCC(C)C)[C@@]4(C)CC[C@@H]32)[C@H](CC=C)[C@@H]1O` (stereo not given in full), for which, in test [1], the EC30 result was “inactive”.

In the case of `CC(C)CCC[C@@H](C)[C@H]1CC[C@H]2[C@@H]3CCC4[C@H](Cc5ccc(OCc6ccccc6)cc5)[C@H](O)CC[C@]4(C)[C@H]3CC[C@]12C` (stereo not given in full), in test [1], the EC30 entry is “inactive”.

As for `CC(C)CCC[C@@H](C)[C@H]1CC[C@H]2[C@@H]3CCC4[C@H](Cc5ccc(Cl)cc5)[C@H](O)CC[C@]4(C)[C@H]3CC[C@]12C` (stereo not given in full), in the test with CHO, the result was inactive. Moreover, in test [2], the MA was determined as 63%. In addition, in test [3], the EC30 is 42 µM. As to `CC(C)CCC[C@@H](C)[C@H]1CC[C@H]2[C@@H]3CCC4[C@H](C/C=C/CO)[C@H](O)CC[C@]4(C)[C@H]3CC[C@]12C` (stereo not given in full), the EC30 result in test [1] was “inactive”. For `CC(C)CCC[C@@H](C)[C@H]1CC[C@H]2[C@@H]3CCC4[C@H](Cc5ccc(C#N)cc5)[C@H](O)CC[C@]4(C)[C@H]3CC[C@]12C` (stereo not given in full), in the test with CHO, the result was inactive. For the same compound, the MA in test [2] amounted to 55%. Also, the concentration for an effect of 30% (EC30) in test [3] was 9.9 µM. As to `CC(C)CCC[C@@H](C)[C@H]1CC[C@H]2[C@@H]3CCC4[C@H](Cc5cccc(I)c5)[C@H](O)CC[C@]4(C)[C@H]3CC[C@]12C` (stereo not given in full), the MA entry in test [1] is “inactive”.

With `COC(=O)c1ccc(C[C@H]2C3CC[C@H]4[C@@H]5CC[C@H]([C@H](C)CCCC(C)C)[C@@]5(C)CC[C@@H]4[C@@]3(C)CC[C@H]2O)cc1` (stereo not given in full), the outcome in the test with CHO was inactive. Also, the MA in test [2] was found to be 48%. Also, the EC30 in test [3] was 14 µM.

(Values after ChEMBL document CHEMBL1128436, “Synthesis and biological evaluation of a new series of sterols as potential hypocholesterolemic agents” (1995).)
